According to ChEMBL document CHEMBL1157034, “Synthesis of 1-benzyl-3-(5-hydroxymethyl-2-furyl)selenolo[3,2-c]pyrazole derivatives as new anticancer agents” (Eur J Med Chem, 2010):

Assays:
[1] = tested on: MOLT-4; assay: Antitumor activity against human MOLT4 cells after 48 hrs by MTT assay; type: functional; conditions: MOLT-4, 48 h
[2] = Antitumor activity against human […] cells after 48 hrs by MTT assay; type: functional
[3] = tested on: SR; assay: Antitumor activity against human SR cells after 48 hrs by MTT assay; type: functional
[4] = tested on: A549; assay: Antitumor activity against human A549 cells after 48 hrs by MTT assay; type: functional; conditions: A549, 48 h
[5] = tested on: EKVX; assay: Antitumor activity against human EKVX cells after 48 hrs by MTT assay; type: functional
[6] = tested on: NCI-H226; assay: Antitumor activity against human NCI-H226 cells after 48 hrs by MTT assay; type: functional, cell-based; conditions: NCI-H226, 48 h
Procedure, shortened: (§1)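 Cells grown at 37 °C in humidified 5% CO2, seeded at 1×10^4 cells/well, and allowed to attach for 24 h. They were then exposed to a range of concentrations for 48 h, washed with PBS, and given 1 mg/ml MTT for 2 h. Formazan was dissolved in DMSO and read at 570 nm.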

[7] = tested on: HCT-116; assay: Antitumor activity against human HCT116 cells after 48 hrs by MTT assay; type: functional; conditions: HCT-116, 48 h
[8] = tested on: SW-620; assay: Antitumor activity against human SW620 cells after 48 hrs by MTT assay; type: functional; conditions: SW-620, 48 h
[9] = tested on: SF-268; assay: Antitumor activity against human SF268 cells after 48 hrs by MTT assay; type: functional; conditions: SF-268, 48 h
[10] = tested on: SF-295; assay: Antitumor activity against human SF295 cells after 48 hrs by MTT assay; type: functional; conditions: SF-295, 48 h
[11] = tested on: SF-539; assay: Antitumor activity against human SF539 cells after 48 hrs by MTT assay; type: functional; conditions: SF-539, 48 h
[12] = tested on: SNB-75; assay: Antitumor activity against human SNB75 cells after 48 hrs by MTT assay; type: functional; conditions: SNB-75, 48 h
[13] = tested on: U-251; assay: Antitumor activity against human U251 cells after 48 hrs by MTT assay; type: functional; conditions: U-251, 48 h
[14] = tested on: Malme-3M; assay: Antitumor activity against human MALME-3M cells after 48 hrs by MTT assay; type: functional
[15] = tested on: SK-MEL-28; assay: Antitumor activity against human SK-MEL-28 cells after 48 hrs by MTT assay; type: functional; conditions: SK-MEL-28, 48 h
[16] = tested on: OVCAR-5; assay: Antitumor activity against human OVCAR5 cells after 48 hrs by MTT assay; type: functional; conditions: OVCAR-5, 48 h
[17] = tested on: 786-0; assay: Antitumor activity against human 786-0 cells after 48 hrs by MTT assay; type: functional; conditions: 786-0, 48 h
[18] = tested on: A498; assay: Antitumor activity against human A498 cells after 48 hrs by MTT assay; type: functional; conditions: A498, 48 h; procedure, shortened: as §1
[19] = tested on: ACHN; assay: Antitumor activity against human ACHN cells after 48 hrs by MTT assay; type: functional, cell-based
[20] = tested on: CAKI-1; assay: Antitumor activity against human Caki1 cells after 48 hrs by MTT assay; type: functional; conditions: CAKI-1, 48 h
[21] = tested on: RXF 393; assay: Antitumor activity against human RXF393 cells after 48 hrs by MTT assay; type: functional; conditions: RXF 393, 48 h
[22] = tested on: SN12C; assay: Antitumor activity against human SN12C cells after 48 hrs by MTT assay; type: functional
[23] = tested on: TK-10; assay: Antitumor activity against human TK10 cells after 48 hrs by MTT assay; type: functional; conditions: TK-10, 48 h
[24] = tested on: UO-31; assay: Antitumor activity against human UO31 cells after 48 hrs by MTT assay; type: functional; conditions: UO-31, 48 h
[25] = tested on: MCF7; assay: Antitumor activity against human MCF7 cells after 48 hrs by MTT assay; type: functional; conditions: MCF7, 48 h
[26] = Antitumor activity against human MCF7/ADR cells after 48 hrs by MTT assay; type: functional; conditions: NCI/ADR-RES
[27] = tested on: MDA-MB-231; assay: Antitumor activity against human MDA-MB-231 cells after 48 hrs by MTT assay; type: functional; conditions: MDA-MB-231, 48 h
[28] = tested on: BT-549; assay: Antitumor activity against human BT549 cells after 48 hrs by MTT assay; type: functional; conditions: BT-549, 48 h
[29] = tested on: T47D; assay: Antitumor activity against human T47D cells after 48 hrs by MTT assay; type: functional
[30] = tested on: CCRF-CEM; assay: Antitumor activity against human CCRF-CEM cells after 48 hrs by MTT assay; type: functional
[31] = tested on: HL-60(TB); assay: Antitumor activity against human HL-60(TB) cells after 48 hrs by MTT assay; type: functional; conditions: HL-60, 48 h
[32] = tested on: K562; assay: Antitumor activity against human K562 cells after 48 hrs by MTT assay; type: functional; conditions: K562, 48 h
[33] = read-out: pLC50 (the source's name) (converted)

In the case of OCc1ccc(-c2nn(Cc3ccccc3)c3cc[se]c23)o1, the GI50 [1] was 22.9 µM, the CC50 [1, 33] was greater than 100 µM and the GI50 [2] was 22.4 µM. The CC50 [2, 33] was greater than 100 µM, the TGI ([2]; read-out: pTGI) was greater than 100 µM and the GI50 [3] was 21.9 µM. For the same compound, the CC50 [3, 33] was greater than 100 µM, the TGI ([3]; read-out: pTGI (converted)) was 63.1 µM and the GI50 [4] was 36.3 µM. For the same compound, the CC50 [4, 33] was greater than 100 µM, the TGI ([4]; read-out: pTGI) was greater than 100 µM and the GI50 [5] was 33.1 µM. The CC50 [5, 33] was greater than 100 µM, the TGI ([5]; read-out: pTGI) was greater than 100 µM and the GI50 [6] was 0.316 µM. For the same compound, the TGI ([6]; read-out: pTGI (converted)) was 0.977 µM, the GI50 [7] was 18.2 µM and the CC50 [7, 33] was greater than 100 µM. It also gave a TGI ([7]; read-out: pTGI) greater than 100 µM, a GI50 [8] of 35.5 µM and a CC50 [8, 33] greater than 100 µM. The TGI ([8]; read-out: pTGI) was greater than 100 µM, the GI50 [9] was 40.7 µM and the CC50 [9, 33] was greater than 100 µM. The TGI ([9]; read-out: pTGI) was greater than 100 µM, the GI50 [10] was 19.1 µM and the CC50 [10, 33] was greater than 100 µM. It also gave a TGI ([10]; read-out: pTGI (converted)) of 63.1 µM, a GI50 [11] of 27.5 µM and a CC50 [11, 33] greater than 100 µM. It also gave a TGI ([11]; read-out: pTGI) greater than 100 µM, a GI50 [12] of 22.4 µM and a CC50 [12, 33] greater than 100 µM. The TGI ([12]; read-out: pTGI (converted)) was 100 µM, the GI50 [13] was 27.5 µM and the CC50 [13, 33] was greater than 100 µM. For the same compound, the TGI ([13]; read-out: pTGI) was greater than 100 µM, the GI50 [14] was 25.7 µM and the CC50 [14, 33] was greater than 100 µM. For the same compound, the TGI ([14]; read-out: pTGI) was greater than 100 µM, the GI50 [15] was 28.8 µM and the CC50 [15, 33] was greater than 100 µM. For the same compound, the TGI ([15]; read-out: pTGI (converted)) was 91.2 µM, the GI50 ([16]; read-out: pGI50 (converted)) was 7.41 µM and the CC50 [16, 33] was greater than 100 µM. For the same compound, the TGI ([16]; read-out: pTGI) was greater than 100 µM, the GI50 ([17]; read-out: pGI50 (converted)) was 33.1 µM and the CC50 [17, 33] was greater than 100 µM. It also gave a TGI ([17]; read-out: pTGI) greater than 100 µM, a GI50 ([18]; read-out: pGI50 (converted)) of 0.162 µM and a CC50 ([18]; read-out: pLC50 (converted)) of 0.631 µM. For the same compound, the TGI ([18]; read-out: pTGI) was 0.324 µM, the GI50 ([19]; read-out: pGI50 (converted)) was 25.7 µM and the LC50 ([19]; read-out: pLC50 (converted)) was greater than 100 µM. The TGI ([19]; read-out: pTGI) was less than 100 µM, the CC50 [20, 33] was greater than 100 µM and the TGI ([20]; read-out: pTGI) was greater than 100 µM. The GI50 ([21]; read-out: pGI50 (converted)) was 11.5 µM, the CC50 [21, 33] was greater than 100 µM and the TGI ([21]; read-out: pTGI) was 51.3 µM. For the same compound, the GI50 ([22]; read-out: pGI50 (converted)) was 43.6 µM, the CC50 [22, 33] was greater than 100 µM and the TGI ([22]; read-out: pTGI) was greater than 100 µM. For the same compound, the GI50 ([23]; read-out: pGI50 (converted)) was 1.7 µM, the CC50 [23, 33] was greater than 100 µM and the TGI ([23]; read-out: pTGI) was greater than 100 µM. The GI50 ([24]; read-out: pGI50 (converted)) was 41.7 µM, the CC50 [24, 33] was greater than 100 µM and the TGI ([24]; read-out: pTGI) was greater than 100 µM. The GI50 ([25]; read-out: pGI50 (converted)) was 11.2 µM, the CC50 [25, 33] was greater than 100 µM and the TGI ([25]; read-out: pTGI) was greater than 100 µM. For the same compound, the CC50 [26, 33] was greater than 100 µM, the TGI ([26]; read-out: pTGI) was greater than 100 µM and the GI50 [27] was 36.3 µM. It also gave a CC50 [27, 33] greater than 100 µM, a TGI ([27]; read-out: pTGI) greater than 100 µM and a GI50 [28] of 25.1 µM. It also gave a CC50 [28, 33] greater than 100 µM, a TGI ([28]; read-out: pTGI (converted)) of 95.5 µM and a GI50 [29] of 21.4 µM. For the same compound, the CC50 [29, 33] was greater than 100 µM, the TGI ([29]; read-out: pTGI (converted)) was 89.1 µM and the GI50 [30] was 24.5 µM. It also gave a CC50 [30, 33] greater than 100 µM, a TGI ([30]; read-out: pTGI) greater than 100 µM and a GI50 [31] of 19.5 µM. It also gave a CC50 [31, 33] greater than 100 µM, a TGI ([31]; read-out: pTGI (converted)) of 49 µM and a GI50 [32] of 25.1 µM. The CC50 [32, 33] was greater than 100 µM and the TGI ([32]; read-out: pTGI) was greater than 100 µM.
